# Compound activity deposited in PubChem by several laboratories.
# NF-kB neuron act: activators of NF-kB expression in neurons, primary screen, cell-based, HTS; human neuronal cells, NF-kB reporter expression; active compounds read high; fold change at 12.5 µM; 190,000 compounds, 1.6% hits; AID 1239, 2008; in the data active = fold change above about 3.3
# APP 5'UTR act: activators of APP 5'UTR luciferase reporter, primary screen, SH-SY5Y cells; SH-SY5Y APP 5'UTR luciferase reporter, luminescence; zero percent = DMSO vehicle wells; activation, % at 2 µM; 190,000 compounds, 1% hits; AID 1276, 2008;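 active = activation above a set limit, based on mean plus 3 SD of controls, cut at about 140% in these data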
# STAT1 inh: STAT1 signaling inhibitors, primary screen, cell-based, HTS, luciferase reporter | NIH 3T3 STAT1-luciferase reporter, IFN-gamma, luminescence | inhibition, % at 5.5 µM | 200,000 compounds, 0.35% hits;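 active = inhibition above a set limit, the mean inhibition across all tested compounds plus 3 SD, cut at about 34% in these data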;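 note: 0% = IFN-gamma with DMSO and 100% = IFN-gamma with 300 µM nifuroxazide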
# STAT1 act: STAT1 signaling activators, primary screen, cell-based, HTS, luciferase reporter; NIH 3T3 STAT1-luciferase reporter, IFN-gamma, luminescence; 100% = IFN-gamma alone, no compound; activation (% of control), % at 5.5 µM; 200,000 compounds, 2.6% hits; AID 932, 2007;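 active = activation above the screen-wide mean activation plus 3 SD, cut at about 130% in these data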;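 note: raw ratio to IFN-gamma control signal so 100% means no change and 0% no light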
# STAT3 act: IL-6 driven STAT3 reporter potentiators, primary screen, U3A cells, luciferase, luminescence, MLSCN library. activation (% of control), % at 5.6 µM. 190,000 compounds, 0.91% hits. IL-6 STAT3-luciferase reporter; 100% = signal with IL-6 EC80 alone;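 active = activation above the screen-wide mean of compound activation plus 3 SD, cut at about 130% in these data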;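 note: 0% = background luminescence of wells with medium and substrate only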
#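 Test system: human U3A cells carrying STAT3-luciferase construct; control set: IL-6-only wells as 100% reference; timing: compound pre-incubation 1 h before IL-6, then 6 h stimulation at 37 °C; also added: IL-6 stimulus at 33 ng/mL final; evaluation: % activation versus median of IL-6-stimulated wells; detection: reporter luminescence signal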
# STAT3 inh: IL-6 driven STAT3 reporter inhibitors, primary screen, U3A cells, luciferase, luminescence, MLSCN library. IL-6 STAT3-luciferase reporter; host cell line lacks STAT1. inhibition, % at 5.5 µM. 190,000 compounds, 0.89% hits;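 active = inhibition above the mean inhibition across all screened compounds plus 3 SD, cut at about 44% in these data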;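 note: 0% = DMSO only wells and 100% = 100 µM nifuroxazide control wells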
# Numbers without * were called inactive; · = no result shown. Only some compounds are listed: those with a hit (about 5.1% of all), similar ones and a draw of the others.
SMILES,NF-kB neuron act,APP 5'UTR act,STAT1 inh,STAT1 act,STAT3 act,STAT3 inh
CCOC(=O)/C=C(\C)N1N=C(c2ccccc2)CC1c1ccccc1 (configuration not stated),2.52,83.4,-46.3,141.5*,125.2,-13.7
Cc1ccn2c(CNCC3OCCc4ccccc43)c(C(=O)N3CCCCCC3)nc2c1 (configuration not stated),·,-3.0,1.7,96.8,98.8,6.4
CC(C)(C)c1csc(N/N=C/c2cccnc2)n1,3.02,77.1,-53.7,150.4*,95.9,4.9
CCn1c(C)nc2cc(C(=O)N/N=C/c3cccc(O)c3O)ccc21,2.61,-26.1,-21.2,117.0,85.9,21.0
COc1ccccc1CNC(=O)/C=C/c1ccc(S(=O)(=O)N2CCOCC2)cc1,0.82,-17.1,2.4,97.4,101.3,4.2
Cc1ccc(Oc2c(C=O)c3ccccc3n2C)cc1,1.33,5.4,4.4,96.0,144.8*,-55.8
CC(=O)c1c(N2CCN(C)CC2)nc(=S)n(-c2cc(C)ccc2C)c1C,1.15,-1.5,-7.0,103.3,100.5,4.1
COc1ccc(CC(=O)Nc2nnc(SCC(=O)NCc3ccco3)s2)cc1OC,1,-6.8,-0.2,98.3,98.7,8.5
COc1ccc(C2C(=O)c3ccccc3C2=O)cc1,2.25,40.9,-2.4,102.2,104.9,-3.2
CCOc1ncccc1C(=O)OCc1ccc(C(=O)OC)cc1,1.72,-9.9,-33.1,130.0*,137.2*,-34.9
N/C(=N\OC(=O)/C=C/c1ccc(Br)cc1)c1ccccn1,3.89*,187.6*,-23.2,120.6,78.1,24.3
COc1ccc(C(=O)/C=C/c2ccc(F)cc2)c(OC(=O)c2ccc([N+](=O)[O-])cc2)c1,1.58,8.3,-4.8,104.3,92.0,15.6
O=C(c1cc2ccccc2oc1=O)N(Cc1ccccc1)Cc1ccc2c(c1)OCO2,0.59,-9.1,-6.5,111.1,134.9*,-37.5
O=C(O)C(=O)/C(=C\c1ccccc1)c1ccc2ccccc2n1,1.57,128.9,-47.9,144.2*,168.8*,-82.4
Cc1ccc(CNC(=O)c2ccc(OCC3CCCO3)cc2)cc1 (configuration not stated),1.24,0.5,-8.6,107.6,94.8,3.8
Cc1cc(C)c(C#N)c(Sc2nnnn2-c2ccccc2)n1,1.55,-2.6,-0.3,100.3,99.5,5.9
CCn1ccnc1CN1CCN(CCC(C)C)C(CCO)C1 (configuration not stated),1.15,-20.7,-2.1,100.7,109.5,-5.7
CCCCCC(=O)Nc1nc2ccccc2[nH]1,2.66,67.7,-31.8,129.4*,104.9,-3.3
C/C(CC(=O)Nc1ccc(N(C)C)cc1)=N\NC(=O)c1ccccn1,1.17,115.1,-43.8,139.6*,114.3,-16.0
COc1ccc2c(c1)CC/C(=C\Nc1ccc3c(c1)OCO3)C2=O,3.82*,30.6,-32.2,129.5*,75.4,29.4
COCCCN=C1NN=C(c2cc(C)n(Cc3ccccc3Cl)c2C)CS1,1.29,-76.4,-9.1,108.4,112.5,-9.4
COc1ccc(-c2cn3cc(Br)cnc3n2)cc1,2.17,100.4,-39.7,134.6*,90.2,15.6
CC(NCc1ccccc1Cl)C(=O)Nc1ccc(C#N)cc1 (configuration not stated),0.96,6.3,6.5,91.9,94.2,9.0
COc1ccc(-c2nnc(SC(C)C(=O)Nc3cccc(Cl)c3)o2)cc1 (configuration not stated),5.57*,219.0*,-4.0,103.7,103.9,-0.1
COc1ccccc1Cn1c(/C=C/c2ccccc2)nc2ccccc21,1.98,38.5,-13.5,112.1,109.6,-8.7
SMILES,NF-kB neuron act,APP 5'UTR act,STAT1 inh,STAT1 act,STAT3 act,STAT3 inh
COC(=O)c1ccc2nc(Nc3nc4ccc(F)cc4s3)sc2c1,2.02,-42.5,63.8*,42.9,24.1,92.5*
Cn1nc(-c2ccc(Cl)cc2)c2cc(C(=O)N3CCN(c4ccccn4)CC3)sc21,0.35,-10.7,9.5,91.4,101.4,7.0
CN(Cc1nc(-c2cnccn2)no1)Cc1n[nH]c2c1CCCC2,1,-4.0,-5.1,104.7,93.4,13.1
c1ccc(-c2c3ccccc3nc3[nH]c4ccccc4c23)cc1,0.94,0.6,5.4,95.1,103.3,-6.8
COc1ccc(-c2cc(C(=O)NCC(C)C)no2)cc1,5.01*,25.7,-35.7,132.8*,93.6,6.3
CCc1nnc(NC(=O)C2(C)COC(c3ccc(OC)cc3)OC2)s1 (configuration not stated),1.05,7.3,2.0,97.1,103.7,-0.9
Cc1ccc2nc(-c3ccc(NC(=O)CNC4CC4)cc3)sc2c1,5.33*,199.0*,-15.8,114.5,77.9,29.8
Cc1cccn2cc(-c3c[nH]c4ccccc34)nc12,1,133.9,-38.6,134.0*,139.8*,-36.8
CCOc1ccc2nc(SCc3ccccc3C#N)sc2c1,2.87,115.6,-38.0,134.2*,104.5,6.2
NS(=O)(=O)c1cccc(NC(=O)Cc2ccc(Cl)c(Cl)c2)c1,0.92,19.1,1.2,97.4,105.7,-4.9
C/C(=N\NC(=O)c1ccn(C)n1)c1ccc(NC(=O)C2CCCC2)cc1,0.99,7.9,-39.5,135.3*,109.5,-10.5
Cc1ccccc1C(=O)Nc1cccc(NC(=O)Cn2cnc3c(=O)n(C)c(=O)n(C)c32)c1,5.42*,-13.4,4.7,95.6,82.8,22.8
Cc1ccc(S(=O)(=O)N2CCC(CN3C(=O)c4cccc5cccc(c45)C3=O)CC2)cc1,0.87,9.3,0.9,99.2,186.4*,-108.1
O=C(Nc1ccc(Cl)cc1)OCc1ccccn1,2.58,70.8,-41.7,143.8*,97.7,4.2
O=C1N(Cc2cccc(Cl)c2)C[C@@H]2C[C@@H](c3ccc4nonc4c3)N3CCC[C@@]123,1.05,-15.4,-3.1,101.3,107.2,-6.1
Cn1cnnc1SCC(=O)Nc1ccc2nc(SCc3ccccc3F)sc2c1,2.94,71.8,-51.7,145.8*,114.1,-15.6
COc1ccc(C(=O)OCc2csc(C)n2)c(O)c1,2.87,34.1,-43.8,138.7*,99.2,3.3
COC(=O)c1ccc(CSc2nc3ccccc3o2)cc1,3.83*,126.2,9.2,91.5,70.0,39.2
O=C(NCCc1ccc(F)cc1)Nc1ccc2c(c1)OCO2,2.23,48.2,-38.1,133.8*,105.6,5.6
Cc1ncc([N+](=O)[O-])n1CC(=O)N/N=C/c1ccccc1F,1.11,-17.4,13.4,87.4,96.0,7.0
COc1ccc(-n2ncc3c(NCc4ccccn4)ncnc32)cc1,1.05,63.8,-14.6,112.4,99.0,7.5
Cc1ccc(Nc2nc(-c3c(C)nc4ncccn34)cs2)cc1,2.19,-94.8,8.5,92.4,92.2,19.1
